Usually IC50 stands for the point on the concentration scale where inhibition reaches its midpoint.

The structures appear in SMILES notation. Active and inactive are the calls of the source. The rule behind the calls is not given here.

In assay [1] the test system is Colletotrichum acutatum. Briefly: Antifungal activity against Colletotrichum acutatum assessed as inhibition of fungal growth measured after 72 hr by 96-well microdilution assay. Type of assay: functional, organism-based. In outline:
(§1)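 Conidia were harvested from 7-10 day PDA cultures grown at 24 °C with a 12 h photoperiod, filtered through Miracloth, and set to 1.0 × 10^6 conidia/mL by A625. Six-point microdilution broth format used final concentrations of 1, 3.3, 10, 33, 100 and 333 µM, with captan as standard. Growth was read at A620 at 0-72 h (Phomopsis also 120 and 144 h). Two experiments were pooled; IC50 was taken as 50% growth reduction.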
In general terms: Dilution methods test growth across graded concentrations, often in twofold steps.

The test system of assay [2] is Botrytis cinerea. Briefly: Antifungal activity against Botryotinia fuckeliana assessed as inhibition of fungal growth measured after 72 hr by 96-well microdilution assay. Type of assay: functional, organism-based. The gist of the method:
as §1

The subject of assay [3] is Fusarium oxysporum. Briefly: Antifungal activity against Fusarium oxysporum assessed as inhibition of fungal growth measured after 72 hr by 96-well microdilution assay. Type of assay: functional, organism-based. The gist of the method: as §1
Assay [4] relates to Colletotrichum gloeosporioides. Kind of assay: Antifungal activity against Colletotrichum gloeosporioides assessed as inhibition of fungal growth measured after 72 hr by 96-well microdilution assay. Type of assay: functional, organism-based. In outline: as §1
The subject of assay [5] is Colletotrichum fragariae. Briefly: Antifungal activity against Colletotrichum fragariae assessed as inhibition of fungal growth measured after 72 hr by 96-well microdilution assay. The assay is classed as functional, organism-based. The gist of the method: as §1
In assay [6] the test system is Phomopsis obscurans. Briefly: Antifungal activity against Phomopsis obscurans assessed as inhibition of fungal growth measured after 120 hr by 96-well microdilution assay. The assay is classed as functional, organism-based. Conditions: Paraphomopsis obscurans. In outline:
as §1

Assay [7] relates to Fusarium oxysporum. Kind of assay: Antifungal activity against Fusarium oxysporum assessed as inhibition of fungal growth measured after 48 hr by 96-well microdilution assay. The assay is classed as functional, organism-based. In outline:
as §1

Assay [8] has as its system Colletotrichum acutatum. Kind of assay: Antifungal activity against Colletotrichum acutatum assessed as inhibition of fungal growth measured after 48 hr by 96-well microdilution assay. Type of assay: functional, organism-based. The gist of the method: as §1
Assay [9] relates to Botrytis cinerea. Kind of assay: Antifungal activity against Botryotinia fuckeliana assessed as inhibition of fungal growth measured after 48 hr by 96-well microdilution assay. The assay is classed as functional, organism-based. The gist of the method:
as §1

Assay [10] relates to Colletotrichum fragariae. Briefly: Antifungal activity against Colletotrichum fragariae assessed as inhibition of fungal growth measured after 48 hr by 96-well microdilution assay. Type of assay: functional, organism-based. In outline:
as §1

In assay [11] the test system is Colletotrichum gloeosporioides. Kind of assay: Antifungal activity against Colletotrichum gloeosporioides assessed as inhibition of fungal growth measured after 48 hr by 96-well microdilution assay. The assay is classed as functional, organism-based. The gist of the method:
as §1

Assay [12] concerns Phomopsis viticola. Briefly: Antifungal activity against Phomopsis viticola assessed as inhibition of fungal growth measured after 144 hr by 96-well microdilution assay.
For assay [13], the system named is Phomopsis viticola. Briefly: Antifungal activity against Phomopsis viticola assessed as inhibition of fungal growth measured after 120 hr by 96-well microdilution assay.
The subject of assay [14] is Colletotrichum fragariae. Briefly: Antifungal activity against Colletotrichum fragariae assessed as inhibition of fungal growth at 80 ug measured after 4 to 5 days by direct bioautography. The assay is classed as functional. Conditions: read-out: DIZ. The gist of the method:
(§2)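 For TLC direct bioautography, developed plates were sprayed with a conidial suspension of the test fungus. Plates were incubated in a moisture chamber at 26 °C with a 12 h photoperiod. Zones of growth inhibition were measured as diameters 4-5 days after treatment and reported as mean zone dimensions (mm) ± SD.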

The test system of assay [15] is Colletotrichum acutatum. Briefly: Antifungal activity against Colletotrichum acutatum assessed as inhibition of fungal growth at 20 ug measured after 4 to 5 days by direct bioautography. The assay is classed as functional. To be noted: read-out: DIZ. The gist of the method: as §2
In assay [16] the test system is Colletotrichum acutatum. Kind of assay: Antifungal activity against Colletotrichum acutatum assessed as inhibition of fungal growth at 80 ug measured after 4 to 5 days by direct bioautography. Type of assay: functional. Conditions: read-out: DIZ. The gist of the method: as §2
Assay [17] relates to Colletotrichum fragariae. Kind of assay: Growth stimulation of Colletotrichum fragariae up to 100 uM after 24 to 72 hr by 96-well microdilution assay. The assay is classed as functional, organism-based. The gist of the method: as §1
Assay [18] has as its system Phomopsis obscurans. Briefly: Antifungal activity against Phomopsis obscurans assessed as inhibition of fungal growth measured after 144 hr by 96-well microdilution assay. Type of assay: functional, organism-based. Conditions: Paraphomopsis obscurans. The gist of the method:
as §1

For assay [19], the system named is Colletotrichum acutatum. Kind of assay: Antifungal activity against Colletotrichum acutatum assessed as inhibition of fungal growth at 90 uM measured after 72 hr by 96-well microdilution assay. The assay is classed as functional. Conditions: read-out: GI. In outline: (§3)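 Initial three-point microdilution broth screen at final concentrations of 45, 90 and 135 µM, each in duplicate, against a conidial suspension adjusted photometrically to 1.0 × 10^6 conidia/mL. Growth was read as A620 at 0, 24, 48 and 72 h. Percent inhibition/stimulation means were pooled from two experiments replicated in time.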

The subject of assay [20] is Colletotrichum acutatum. Briefly: Antifungal activity against Colletotrichum acutatum assessed as inhibition of fungal growth at 90 uM measured after 48 hr by 96-well microdilution assay. To be noted: read-out: GI. The assay is classed as functional. The gist of the method:
as §3

The test system of assay [21] is Colletotrichum gloeosporioides. Briefly: Antifungal activity against Colletotrichum gloeosporioides assessed as inhibition of fungal growth at 20 ug measured after 4 to 5 days by direct bioautography. Type of assay: functional. To be noted: read-out: DIZ. In outline: as §2
Assay [22] deals with Fusarium oxysporum. Briefly: Growth stimulation of Fusarium oxysporum at 333 uM after 24 to 72 hr by 96-well microdilution assay. The assay is classed as functional, organism-based. In outline:
as §1

The test system of assay [23] is Colletotrichum gloeosporioides. Kind of assay: Growth stimulation of Colletotrichum gloeosporioides at 333 uM after 24 to 72 hr by 96-well microdilution assay. The assay is classed as functional, organism-based. The gist of the method: as §1
For assay [24], the system named is Colletotrichum fragariae. Kind of assay: Growth stimulation of Colletotrichum fragariae at 333 uM after 24 to 72 hr by 96-well microdilution assay. Type of assay: functional, organism-based. The gist of the method: as §1
In assay [25] the test system is Colletotrichum gloeosporioides. Briefly: Growth stimulation of Colletotrichum gloeosporioides up to 100 uM after 24 to 72 hr by 96-well microdilution assay. Type of assay: functional, organism-based. The gist of the method: as §1
The test system of assay [26] is Colletotrichum gloeosporioides. Kind of assay: Antifungal activity against Colletotrichum gloeosporioides assessed as inhibition of fungal growth at 80 ug measured after 4 to 5 days by direct bioautography. Type of assay: functional. Conditions: read-out: DIZ. In outline:
as §2

Assay [27] deals with Colletotrichum fragariae. Briefly: Antifungal activity against Colletotrichum fragariae assessed as inhibition of fungal growth at 20 ug measured after 4 to 5 days by direct bioautography. Type of assay: functional. Conditions: read-out: DIZ. The gist of the method:
as §2

For `O=C1C2CC=CCC2C(=O)N1SC(Cl)(Cl)Cl` (centres undefined) [CAPTAN], the IC50 in the assay on Colletotrichum acutatum [1] was 5.2 µM; in the assay with Botrytis cinerea [2], 2.8 µM; in the assay with Fusarium oxysporum [3], 16 µM; in assay [4], 4.7 µM; with Colletotrichum fragariae [5], 3 µM; with Phomopsis obscurans [6], 1.1 µM. The concentration for half-maximal inhibition (IC50) in the assay on Fusarium oxysporum [7] was 2.8 µM; with Colletotrichum acutatum [8], 2.5 µM; in the assay with Botrytis cinerea [9] it was 1.4 µM; in the assay with Colletotrichum fragariae [10], 1.6 µM; in [11] it was 2.1 µM; with Phomopsis viticola [12], less than 1 µM. For the same molecule, in the assay with Phomopsis viticola [13], the IC50 is less than 1 µM.

On to `CCCCC/C=C\C=C\[C@@H](O)CCCCCCCC(=O)O`, for which the zone of inhibition at 80 µg/disc is 10 mm with Colletotrichum fragariae [14], 19 mm with Colletotrichum acutatum [16] and 7 mm in [26]. The zone of inhibition at 20 µg/disc in the assay with Colletotrichum acutatum [15] amounted to 5 mm; in [21], 3 mm; in the assay with Colletotrichum fragariae [27], 6 mm. The outcome (with Colletotrichum fragariae [17]; with Fusarium oxysporum [22]; in assay [25]) was Active. In addition, the “growth inhibition (GI)” value in the assay with Phomopsis obscurans [18] and in the assay with Phomopsis viticola [12] was “Dose-dependent effect” in each case. Moreover, the inhibition of growth at 90 µM in the assay on Colletotrichum acutatum [19] was determined as 37%; in the assay on Colletotrichum acutatum [20], 79%. Besides, the IC50 in the assay on Colletotrichum acutatum [1] is more than 333 µM; in the assay on Botrytis cinerea [2], more than 333 µM; in the assay with Fusarium oxysporum [3], more than 333 µM; in assay [4], more than 333 µM; in the assay with Colletotrichum fragariae [5], more than 333 µM; in the assay on Phomopsis obscurans [6], 10 µM. Moreover, the IC50 in the assay with Fusarium oxysporum [7] is more than 333 µM; in the assay with Colletotrichum acutatum [8], more than 333 µM; with Botrytis cinerea [9], more than 333 µM; in the assay with Colletotrichum fragariae [10] it was more than 333 µM; in assay [11], more than 333 µM; in the assay on Phomopsis viticola [12], 100 µM. For the same molecule, in the assay on Phomopsis viticola [13], the IC50 was more than 333 µM. In addition, the result (in [23]; in the assay with Colletotrichum fragariae [24]) was inactive.

Consider `CCCCC/C=C/C=C/C(=O)CCCCCCCC(=O)O`, for which the zone of inhibition at 80 µg/disc with Colletotrichum fragariae [14] is 6 mm; in the assay with Colletotrichum acutatum [16], 17 mm; in assay [26] it was 7 mm. In addition, the zone of inhibition at 20 µg/disc in the assay with Colletotrichum acutatum [15] was 8 mm; in assay [21], 6 mm; in the assay with Colletotrichum fragariae [27], 4 mm. Moreover, the IC50 in the assay on Colletotrichum acutatum [1] is more than 333 µM; in the assay on Botrytis cinerea [2], more than 333 µM; with Fusarium oxysporum [3], more than 333 µM; in assay [4], more than 333 µM; with Colletotrichum fragariae [5], more than 333 µM; in the assay on Phomopsis obscurans [6], 23 µM. The IC50 is more than 333 µM with Fusarium oxysporum [7]; more than 333 µM in the assay with Colletotrichum acutatum [8]; 90 µM with Botrytis cinerea [9]; 91 µM with Colletotrichum fragariae [10]; more than 333 µM in [11]; 65 µM in the assay with Phomopsis viticola [12]. Further, the IC50 in the assay with Phomopsis viticola [13] worked out at 110 µM.

Take `CCCCCC(=O)/C=C\C=C\CCCCCCCC(=O)O`: the zone of inhibition at 80 µg/disc amounted to 8 mm in the assay with Colletotrichum fragariae [14], 19 mm with Colletotrichum acutatum [16] and 7 mm in [26]. For the same molecule, the zone of inhibition at 20 µg/disc was 4 mm in the assay on Colletotrichum acutatum [15], 6 mm in [21] and 6 mm in the assay with Colletotrichum fragariae [27]. For the same molecule, the IC50 is more than 333 µM with Colletotrichum acutatum [1]; more than 333 µM with Botrytis cinerea [2]; more than 333 µM with Fusarium oxysporum [3]; more than 333 µM in [4]; 270 µM in the assay with Colletotrichum fragariae [5]; 4.5 µM in the assay on Phomopsis obscurans [6]. Also, the IC50 in the assay on Fusarium oxysporum [7] is more than 333 µM; with Colletotrichum acutatum [8], more than 333 µM; in the assay on Botrytis cinerea [9], 120 µM; in the assay with Colletotrichum fragariae [10], 160 µM; in [11], more than 333 µM; in the assay on Phomopsis viticola [12] it was 38 µM. Moreover, the IC50 in the assay on Phomopsis viticola [13] is 115 µM.

The values above are taken from ChEMBL document CHEMBL3045123, “Isolation and identification of antifungal fatty acids from the basidiomycete Gomphus floccosus” (J Agric Food Chem, 2008).
